Data as given in publication PMC6911349 (Drug Design, Development and Therapy, 2019).
Values after ≈ are worked out from the molar mass of the structure shown. Where a name gives a salt, the structure may show the parent alone. Read-outs that look alike come from different tables or passages of the source. One block for each molecule: values may come before it.

Legend:
[1] = ABTS anti-radicals study
Method in brief: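 ABTS (7 mM) combined with […] and held in the dark at 25 °C for 12–16 h to form radicals. Diluted in 0.01 M phosphate buffer, pH 7.4, to A734 of 0.70. 300 µL test compound solution added to 3.0 mL radical solution; decrease in absorbance recorded. Ascorbic acid as reference.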

[2] = DPPH radical scavenging assay
Method in brief: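 Test compound dilutions of 62.50–1000 µg/mL; 0.1 mL of each added to 3.0 mL DPPH in methanol. Incubated 30 min, then absorbance read at 517 nm. % scavenging = [(A0–A1)/A0]×100, where A0 is control and A1 is test absorbance. Ascorbic acid as reference.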

[3] = H2O2 anti-radicals study
Method in brief: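 2 mM H2O2 in 50 mM phosphate buffer, pH 7.4, mixed with 0.1 mL test compound at various concentrations. Absorbance at 230 nm read against blank after 10 min; H2O2 scavenging calculated from absorbance.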

[4] = biological target: α-glucosidase (Saccharomyces cerevisiae, UniProt P53341); assay: α-Glucosidase inhibition chromogenic assay; format: biochemical
[5] = biological target: butyrylcholinesterase (BChE) (Equus caballus, UniProt P81908); assay: Butyrylcholinesterase inhibitory assay; format: biochemical, equine; conditions: for inhibition at 62.5 µg/mL: read-out: Butyrylcholinesterase (BChE) Percent Inhibition (Mean±SEM), 62.5 μg/mL; for inhibition at 125 µg/mL: read-out: Butyrylcholinesterase (BChE) Percent Inhibition (Mean±SEM), 125 μg/mL; for inhibition at 250 µg/mL: read-out: Butyrylcholinesterase (BChE) Percent Inhibition (Mean±SEM), 250 μg/mL; for inhibition at 1000 µg/mL: read-out: Butyrylcholinesterase (BChE) Percent Inhibition (Mean±SEM), 1000 μg/mL
[6] = tested on: Pheretima posthuma; assay: Anthelmintic study
Method in brief: (§1)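 P. posthuma (7–9 cm) collected from muddy soil; A. galli taken from domestic chicken intestine. Test compound suspended in distilled water with Tween 80 at 10, 20 and 40 mg. 25 mL per Petri dish, six worms per dish. […] Paralysis and death times recorded.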

[7] = tested on: Ascaridia galli; assay: Anthelmintic study
Method in brief: as §1

[8] = tested on: HCT-116; assay: MTT assay; format: cell-based; conditions: Homo sapiens, HCT-116, 48 h
Method in brief: (§2)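 Cells grown in DMEM with 10% FBS, streptomycin 100 µg/mL and penicillin 100 IU/mL, at 37 °C, 5% CO2. Seeded at 6×10^4 cells/mL (80% confluence) and incubated overnight. Medium replaced with fresh medium holding test compound at 31.25–1000 ppm for 48 h.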

[9] = tested on: MDA-MB-231; assay: MTT assay; format: cell-based; conditions: Homo sapiens, MDA-MB-231, 48 h
Method in brief: as §2

[10] = tested on: NIH/3T3; assay: MTT assay; format: cell-based; conditions: Mus musculus, NIH3T3, 48 h
Method in brief: as §2

[11] = tested on: MCF-7; assay: MTT assay; format: cell-based; conditions: Homo sapiens, MCF7, 48 h
Method in brief: as §2

[12] = MTT assay, normal cell line; format: cell-based; conditions: human, WI-38 normal cell line
Method in brief: as §2

[13] = tested on: WI-38; assay: MTT assay, normal cell line; format: cell-based; conditions: Homo sapiens, WI-38, WI-38 normal cell line
Method in brief: as §2

[14] = biological target: acetylcholinesterase (AChE) (Electrophorus electricus, UniProt O42275); assay: biochemical; design: species or system electric eel
[15] = 40 mg/mL, listed as albendazole
[16] = 1000 µg/mL, listed as test compound
[17] = 40 mg/mL, listed as test compound

Chain of butyrylcholinesterase (BChE) (P81908 whole entry): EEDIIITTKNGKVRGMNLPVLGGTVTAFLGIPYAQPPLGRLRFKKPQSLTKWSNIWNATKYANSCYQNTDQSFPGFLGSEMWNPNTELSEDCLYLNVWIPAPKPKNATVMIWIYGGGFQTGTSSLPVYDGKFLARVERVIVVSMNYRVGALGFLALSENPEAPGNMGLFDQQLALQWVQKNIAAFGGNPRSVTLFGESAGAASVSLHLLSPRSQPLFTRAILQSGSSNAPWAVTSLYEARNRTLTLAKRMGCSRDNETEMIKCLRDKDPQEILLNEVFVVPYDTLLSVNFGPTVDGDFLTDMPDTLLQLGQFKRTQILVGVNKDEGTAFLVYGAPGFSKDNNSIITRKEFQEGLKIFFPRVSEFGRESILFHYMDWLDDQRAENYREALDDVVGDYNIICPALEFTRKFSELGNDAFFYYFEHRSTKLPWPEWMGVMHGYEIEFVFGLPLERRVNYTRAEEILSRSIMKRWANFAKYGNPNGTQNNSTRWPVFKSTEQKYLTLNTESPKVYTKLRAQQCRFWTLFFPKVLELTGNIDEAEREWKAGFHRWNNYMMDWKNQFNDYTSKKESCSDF
Chain of acetylcholinesterase (AChE) (O42275 24-633): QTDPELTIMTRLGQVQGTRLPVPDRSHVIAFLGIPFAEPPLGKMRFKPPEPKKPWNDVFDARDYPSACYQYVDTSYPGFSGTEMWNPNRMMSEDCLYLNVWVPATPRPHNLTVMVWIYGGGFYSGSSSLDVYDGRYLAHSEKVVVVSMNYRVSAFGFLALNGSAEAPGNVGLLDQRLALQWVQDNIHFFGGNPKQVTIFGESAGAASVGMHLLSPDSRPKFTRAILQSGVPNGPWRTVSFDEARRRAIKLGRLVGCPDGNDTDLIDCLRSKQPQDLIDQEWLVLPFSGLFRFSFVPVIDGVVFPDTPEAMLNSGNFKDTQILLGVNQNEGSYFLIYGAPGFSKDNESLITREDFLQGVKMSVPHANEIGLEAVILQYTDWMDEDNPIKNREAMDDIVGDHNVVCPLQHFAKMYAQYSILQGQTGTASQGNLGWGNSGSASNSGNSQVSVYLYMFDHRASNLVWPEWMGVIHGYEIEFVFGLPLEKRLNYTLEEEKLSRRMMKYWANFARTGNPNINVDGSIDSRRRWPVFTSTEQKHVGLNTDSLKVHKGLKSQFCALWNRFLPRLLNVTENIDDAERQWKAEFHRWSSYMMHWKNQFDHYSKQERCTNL
Chain of α-glucosidase (P53341 whole entry): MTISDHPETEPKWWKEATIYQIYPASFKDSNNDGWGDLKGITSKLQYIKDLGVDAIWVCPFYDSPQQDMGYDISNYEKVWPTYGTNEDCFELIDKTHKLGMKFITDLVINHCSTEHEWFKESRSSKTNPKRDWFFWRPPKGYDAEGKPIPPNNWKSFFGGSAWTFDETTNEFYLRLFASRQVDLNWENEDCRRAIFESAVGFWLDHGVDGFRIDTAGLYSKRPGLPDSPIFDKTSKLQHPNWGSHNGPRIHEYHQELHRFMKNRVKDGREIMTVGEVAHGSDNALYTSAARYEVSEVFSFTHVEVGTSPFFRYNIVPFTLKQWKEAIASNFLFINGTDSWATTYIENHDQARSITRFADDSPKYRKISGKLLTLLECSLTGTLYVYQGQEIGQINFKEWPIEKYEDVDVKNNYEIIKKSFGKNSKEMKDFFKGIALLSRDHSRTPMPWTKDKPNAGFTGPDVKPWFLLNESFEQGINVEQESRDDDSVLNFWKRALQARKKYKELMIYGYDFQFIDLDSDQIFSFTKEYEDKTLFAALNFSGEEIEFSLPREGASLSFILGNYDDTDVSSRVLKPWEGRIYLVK

- ABTS IC50 value [1]: 18.04 µg/mL
- DPPH IC50 value [2]: 11.39 µg/mL
- H2O2 IC50 value [3]: 29.73 µg/mL
Structure (SMILES): O=C1O[C@H]([C@@H](O)CO)C(O)=C1O [Ascorbic acid, ascorbic acid, reference compound]
- ABTS % Inhibition (Mean±SEM) ([1]; 62.5 µg/mL): 59.12±0.34%
- ABTS % Inhibition (Mean±SEM) ([1]; 125 µg/mL): 64.47±0.49%
- ABTS % Inhibition (Mean±SEM) ([1]; 250 µg/mL): 69.75±0.14%
- ABTS % Inhibition (Mean±SEM) ([1]; 500 µg/mL): 76.59±0.30%
- ABTS % Inhibition (Mean±SEM) ([1]; 1000 µg/mL): 81.85±0.18%
- DPPH % Inhibition (Mean±SEM) ([2]; 62.5 µg/mL): 61.35±0.18%
- DPPH % Inhibition (Mean±SEM) ([2]; 125 µg/mL): 66.20±0.15%
- DPPH % Inhibition (Mean±SEM) ([2]; 250 µg/mL): 73.42±0.11%
- DPPH % Inhibition (Mean±SEM) ([2]; 500 µg/mL): 78.62±0.17%
- DPPH % Inhibition (Mean±SEM) ([2]; 1000 µg/mL): 83.53±0.20%
- H2O2 % Inhibition (Mean±SEM) ([3]; 62.5 µg/mL): 56.67±1.67%
- H2O2 % Inhibition (Mean±SEM) ([3]; 125 µg/mL): 61.33±1.33%
- H2O2 % Inhibition (Mean±SEM) ([3]; 250 µg/mL): 68.85±1.85%
- H2O2 % Inhibition (Mean±SEM) ([3]; 500 µg/mL): 74.67±0.67%
- H2O2 % Inhibition (Mean±SEM) ([3]; 1000 µg/mL): 78.00±1.15%

- Percent α-glucosidase inhibition ([4]; 31.25 µg/mL): 59.7±1.7%
- Percent α-glucosidase inhibition ([4]; 62.5 µg/mL): 67.3±2.8%
- Percent α-glucosidase inhibition ([4]; 125 µg/mL): 71.7±1.7%
- Percent α-glucosidase inhibition ([4]; 250 µg/mL): 74.4± 2.3%
- Percent α-glucosidase inhibition ([4]; 500 µg/mL): 81.7±2.6%
- Percent α-glucosidase inhibition ([4]; 1000 µg/mL): 86.7±2.6%
Structure (SMILES): C[C@H]1O[C@H](O[C@H]2[C@H](O)[C@@H](O)[C@@H](O[C@H]3[C@H](O)[C@@H](O)C(O)O[C@@H]3CO)O[C@@H]2CO)[C@H](O)[C@@H](O)[C@@H]1N[C@H]1C=C(CO)[C@@H](O)[C@H](O)[C@H]1O (some centres unmarked) [Acarbose, acarbose]

Structure (SMILES): COc1ccc2c3c1O[C@H]1C[C@@H](O)C=C[C@@]31CCN(C)C2 [Galanthamine, Galanthamine hydrobromide, reference compound]
- inhibition at 62.5 µg/mL [5]: 71.4%
- inhibition at 125 µg/mL [5]: 78.6%
- inhibition at 250 µg/mL [5]: 82.8%
- inhibition at 1000 µg/mL [5]: 95%

Structure (SMILES): CCCSc1ccc2nc(NC(=O)OC)[nH]c2c1 [Alb, Albendazole, reference compound]
- Pheretima posthuma Death Time ([6]; 10 mg/mL): 48.70 ± 2.06 min
- Pheretima posthuma Paralysis Time ([6]; 10 mg/mL): 09.08 ± 1.56 min
- Pheretima posthuma Death Time ([6]; 20 mg/mL): 39.33 ± 1.54 min
- Pheretima posthuma Paralysis Time ([6]; 20 mg/mL): 07.24 ± 1.38 min
- Pheretima posthuma Death Time ([6]; 40 mg/mL): 28.92 ± 2.68 min
- Pheretima posthuma Paralysis Time ([6]; 40 mg/mL): 04.67 ± 0.57 min
- Pheretima posthuma Death Time [6, 15]: 28.92 min
- Pheretima posthuma Paralysis Time [6, 15]: 4.67 min
- Ascaridia galli Death Time ([7]; 10 mg/mL): 36.32 ± 1.36 min
- Ascaridia galli Paralysis Time ([7]; 10 mg/mL): 11.26 ± 2.81 min
- Ascaridia galli Death Time ([7]; 20 mg/mL): 32.56 ± 1.93 min
- Ascaridia galli Paralysis Time ([7]; 20 mg/mL): 09.45 ± 1.63 min
- Ascaridia galli Death Time ([7]; 40 mg/mL): 25.68 ± 3.62 min
- Ascaridia galli Paralysis Time ([7]; 40 mg/mL): 07.18 ± 1.74 min

Structure (SMILES): CCC(C=O)C1CC(=O)N(c2ccccc2)C1=O (centres unmarked) [2-(2,5-dioxo-1-phenylpyrrolidin-3-yl)butanal]
- IC50 [8]: 78 µg/mL (≈ 318 µM)
- IC50 [9]: 231 µg/mL (≈ 942 µM)
- IC50 [10]: 181 µg/mL (≈ 738 µM)
- IC50 [11]: 277 µg/mL (≈ 1130 µM)
- cytotoxicity at 48 h, 1000 ppm [12]: 16%
- IC50 [13]: > 3000 µg/mL
- IC50 [14]: 422 µM
- Acetylcholinesterase (AChE) Percent Inhibition (Mean±SEM) ([14]; 1000 µg/mL): 71.3±1.9%
- inhibition at 62.5 µg/mL ([14]; read-out: Acetylcholinesterase (AChE) Percent Inhibition (Mean±SEM), 62.5 μg/mL): 39.6%
- inhibition at 125 µg/mL ([14]; read-out: Acetylcholinesterase (AChE) Percent Inhibition (Mean±SEM), 125 μg/mL): 55.9%
- inhibition at 250 µg/mL ([14]; read-out: Acetylcholinesterase (AChE) Percent Inhibition (Mean±SEM), 250 μg/mL): 61.2%
- inhibition at 500 µg/mL ([14]; read-out: Acetylcholinesterase (AChE) Percent Inhibition (Mean±SEM), 500 μg/mL): 65.4%
- inhibition at 1000 µg/mL ([14]; read-out: Acetylcholinesterase (AChE) Percent Inhibition (Mean±SEM), 1000 μg/mL): 71.3 ± 1.92%
- IC50 [5]: 539 µM
- Butyrylcholinesterase (BChE) Percent Inhibition (Mean±SEM) ([5]; 1000 µg/mL): 73.4±1.9%
- inhibition at 62.5 µg/mL [5]: 36.9%
- inhibition at 125 µg/mL [5]: 49.3%
- inhibition at 250 µg/mL [5]: 52.7%
- inhibition at 500 µg/mL ([5]; read-out: Butyrylcholinesterase (BChE) Percent Inhibition (Mean±SEM), 500 μg/mL): 64.3%
- inhibition at 1000 µg/mL [5]: 73.4 ± 1.92%
- ABTS IC50 value [1]: 84.36 µg/mL
- ABTS % Inhibition (Mean±SEM) ([1]; 62.5 µg/mL): 48.08±2.19%
- ABTS % Inhibition (Mean±SEM) ([1]; 125 µg/mL): 57.22±1.63%
- ABTS % Inhibition (Mean±SEM) ([1]; 250 µg/mL): 61.28±0.84%
- ABTS % Inhibition (Mean±SEM) ([1]; 500 µg/mL): 68.35±1.96%
- ABTS % Inhibition (Mean±SEM) ([1]; 1000 µg/mL): 75.84±1.58%
- ABTS % Inhibition (Mean±SEM) [1, 16]: 72.85±1.17%
- ABTS IC50 value ([1]; listed as test compound): 139.74 µg/mL
- DPPH IC50 value [2]: 139.74 µg/mL
- DPPH % Inhibition (Mean±SEM) ([2]; 62.5 µg/mL): 33.32±2.04%
- DPPH % Inhibition (Mean±SEM) ([2]; 125 µg/mL): 49.01±1.28%
- DPPH % Inhibition (Mean±SEM) ([2]; 250 µg/mL): 61.41±2.36%
- DPPH % Inhibition (Mean±SEM) ([2]; 500 µg/mL): 71.36±1.92%
- DPPH % Inhibition (Mean±SEM) ([2]; 1000 µg/mL): 72.85±1.17%
- DPPH % Inhibition (Mean±SEM) [2, 16]: 75.84±1.58%
- DPPH IC50 value ([2]; listed as test compound): 84.36 µg/mL
- H2O2 IC50 value [3]: 752.21 µg/mL
- H2O2 % Inhibition (Mean±SEM) ([3]; 62.5 µg/mL): 26.08±2.66%
- H2O2 % Inhibition (Mean±SEM) ([3]; 125 µg/mL): 31.58±1.40%
- H2O2 % Inhibition (Mean±SEM) ([3]; 250 µg/mL): 39.92±2.08%
- H2O2 % Inhibition (Mean±SEM) ([3]; 500 µg/mL): 46.08±1.36%
- H2O2 % Inhibition (Mean±SEM) ([3]; 1000 µg/mL): 54.82±1.82%
- Pheretima posthuma Death Time ([6]; 10 mg/mL): 23.67 ± 1.52 min
- Pheretima posthuma Paralysis Time ([6]; 10 mg/mL): 06.67 ± 1.08 min
- Pheretima posthuma Death Time ([6]; 20 mg/mL): 19.23 ± 2.56 min
- Pheretima posthuma Paralysis Time ([6]; 20 mg/mL): 05.68 ± 0.34 min
- Pheretima posthuma Death Time ([6]; 40 mg/mL): 14.71 ± 1.73 min
- Pheretima posthuma Paralysis Time ([6]; 40 mg/mL): 02.48 ± 1.62 min
- Pheretima posthuma Death Time [6, 17]: 14.71 min
- Pheretima posthuma Paralysis Time [6, 17]: 2.48 min
- Ascaridia galli Death Time ([7]; 10 mg/mL): 18.42 ± 1.70 min
- Ascaridia galli Paralysis Time ([7]; 10 mg/mL): 06.54 ± 1.67 min
- Ascaridia galli Death Time ([7]; 20 mg/mL): 11.36 ± 1.94 min
- Ascaridia galli Paralysis Time ([7]; 20 mg/mL): 04.82 ± 1.38 min
- Ascaridia galli Death Time ([7]; 40 mg/mL): 09.39 ± 1.48 min
- Ascaridia galli Paralysis Time ([7]; 40 mg/mL): 02.19 ± 0.96 min
